Data: ChEMBL document CHEMBL4622950, “The synthesis and antituberculosis activity of 5-alkynyl uracil derivatives” (Bioorg Med Chem Lett, 2020)
Values after ≈ are worked out from the molar mass of the structure shown.

Columns and labels:
[1] = test system: Mycobacterium tuberculosis; test: Antitubercular activity against Mycobacterium tuberculosis H37Ra assessed as bacterial growth inhibition at 50 to 100 ug/ml by MABA relative to control; assay type: functional
[2] = Cytotoxicity against human MRC5 cells assessed as reduction in cell viability by MTT assay; assay type: cell-based
In short: (§1)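 Viability read by the standard formazan (MTT) method. CC50 is the concentration giving a 50% decrease in cell viability, reported in µM as CC50±SD.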

[3] = Cytotoxicity against human A549 cells assessed as reduction in cell viability by MTT assay; assay type: cell-based; in short: as §1
[4] = Cytotoxicity against African green monkey Vero cells assessed as reduction in cell viability by MTT assay; assay type: cell-based; conditions: chlorocebus sabaeus; in short: as §1
[5] = test system: Mycobacterium tuberculosis; test: Antitubercular activity against Mycobacterium tuberculosis H37Ra assessed as bacterial growth inhibition by MABA; assay type: functional
In short: (§2)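 Whole-cell growth inhibition of Mycobacterium bovis and M. tuberculosis H37Ra, read quantitatively by Microplate Alamar Blue Assay (alamar blue reagent). Compounds were tested across 1 to 100 µg/ml. Activity was expressed as MIC50 (µg/ml) from this concentration series.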

[6] = test system: Mycobacterium tuberculosis; test: Antitubercular activity against Mycobacterium tuberculosis H37Ra assessed as bacterial growth inhibition at 1 to 5 ug/ml by MABA relative to control; assay type: functional
[7] = test system: Mycobacterium tuberculosis; test: Antitubercular activity against Mycobacterium tuberculosis H37Ra assessed as bacterial growth inhibition by MABA relative to control; assay type: functional; in short: as §2
[8] = test system: Mycobacterium tuberculosis; test: Antitubercular activity against Mycobacterium tuberculosis H37Ra assessed as bacterial growth inhibition at 100 ug/ml by MABA relative to control; assay type: functional; conditions: read-out: GI
[9] = test system: Mycobacterium tuberculosis; test: Antitubercular activity against Mycobacterium tuberculosis H37Ra assessed as bacterial growth inhibition at 25 ug/ml by MABA relative to control; assay type: functional; conditions: read-out: GI
[10] = test system: Mycobacterium tuberculosis; test: Antitubercular activity against Mycobacterium tuberculosis H37Ra assessed as bacterial growth inhibition at 50 ug/ml by MABA relative to control; assay type: functional; conditions: read-out: GI
[11] = test system: Mycobacterium tuberculosis; test: Antitubercular activity against Mycobacterium tuberculosis H37Ra assessed as bacterial growth inhibition at 10 ug/ml by MABA relative to control; assay type: functional; conditions: read-out: GI
[12] = test system: Mycobacterium tuberculosis; test: Antitubercular activity against Mycobacterium tuberculosis H37Ra assessed as bacterial growth inhibition at 1 ug/ml by MABA relative to control; assay type: functional; conditions: read-out: GI
[13] = test system: Mycobacterium tuberculosis; test: Antitubercular activity against Mycobacterium tuberculosis H37Ra assessed as bacterial growth inhibition at 5 ug/ml by MABA relative to control; assay type: functional; conditions: read-out: GI

In the case of `O=c1[nH]cc(C#Cc2ccccc2)c(=O)[nH]1`, the “growth inhibition (GI)” value [1] is reported as 90%, the CC50 [2] is reported as 75.1 µM and the CC50 [3] is reported as 248 µM. The CC50 [4] was 254 µM and the MIC50 [5] was 18.2 µg/mL (≈ 85.8 µM).
`O=c1[nH]c(=O)n([C@@H]2O[C@H](CO)[C@@H](O)[C@H]2O)cc1C#CC(O)c1ccccc1` (stereo not given in full) gave a CC50 [2] of 0.9 µM, a CC50 [3] of 34.2 µM and a CC50 [4] of 65.4 µM. The “growth inhibition (GI)” value [6] was 100% and the MIC50 [5] was 1.1 µg/mL (≈ 2.94 µM).
In the case of `CC#Cc1c[nH]c(=O)[nH]c1=O`, the CC50 [2] is reported as 117 µM, the CC50 [3] is reported as 256 µM and the CC50 [4] is reported as 262 µM. For the same compound, the “growth inhibition (GI)” value [7] was 0%.
In the case of `C[Si](C)(C)C#Cc1c[nH]c(=O)[nH]c1=O`, the CC50 [2] is reported as 124 µM, the CC50 [3] is reported as 268 µM and the CC50 [4] is reported as 270 µM. The inhibition of growth at 100 µg/mL [8] was 50% and the MIC50 [5] was 100 µg/mL (≈ 480 µM).
With `O=c1[nH]c(=O)n([C@@H]2O[C@H](CO)[C@@H](O)[C@H]2O)cc1C#CC1CCCCC1` the CC50 [2] was 36.8 µM, the CC50 [3] was 127 µM and the inhibition of growth at 25 µg/mL [9] was 55%. The CC50 [4] was 148 µM, the inhibition of growth at 50 µg/mL [10] was 70% and the “growth inhibition (GI)” value [6] was 10%. The MIC50 [5] was 18.9 µg/mL (≈ 53.9 µM).
In the case of `O=c1[nH]cc(C#CC2CCCCC2)c(=O)[nH]1`, the CC50 [2] is reported as 62.8 µM, the CC50 [3] is reported as 245 µM and the CC50 [4] is reported as 247 µM. For the same compound, the “growth inhibition (GI)” value [6] was 50%, the inhibition of growth at 100 µg/mL [8] was 90% and the MIC50 [5] was 2.8 µg/mL (≈ 12.8 µM).
With `CCCCCCC#Cc1cn([C@@H]2O[C@H](CO)[C@@H](O)[C@H]2O)c(=O)[nH]c1=O` the CC50 [2] was 15.7 µM, the CC50 [3] was 87.2 µM and the CC50 [4] was 111 µM. For the same compound, the inhibition of growth at 10 µg/mL [11] was 0%, the inhibition of growth at 100 µg/mL [8] was 90% and the MIC50 [5] was < 50 µg/mL.
Work on `CCCCC#Cc1cn([C@@H]2O[C@H](CO)[C@@H](O)[C@H]2O)c(=O)[nH]c1=O` yielded a CC50 [2] of 11.6 µM, a CC50 [3] of 83.2 µM and a CC50 [4] of 103 µM. The inhibition of growth at 50 µg/mL [10] was 50%, the inhibition of growth at 10 µg/mL [11] was 10% and the inhibition of growth at 100 µg/mL [8] was 90%. It also gave an MIC50 [5] of 50 µg/mL (≈ 154 µM).
Work on `NNC(=O)c1ccncc1` [ISONIAZID] yielded an inhibition of growth at 1 µg/mL [12] of 100% and an MIC50 [5] of 0.8 µg/mL (≈ 5.83 µM).
With `CCCCCCC#Cc1c[nH]c(=O)[nH]c1=O` the CC50 [2] was 94.9 µM, the CC50 [3] was 249 µM and the CC50 [4] was 250 µM. For the same compound, the “growth inhibition (GI)” value [7] was 0%.
Compound `CCC#Cc1c[nH]c(=O)[nH]c1=O` has a CC50 [2] of 120 µM, a CC50 [3] of 253 µM and a CC50 [4] of 263 µM. The “growth inhibition (GI)” value [7] was 0%.
With `O=c1[nH]cc(C#CC(O)c2ccccc2)c(=O)[nH]1` (stereo not given) the “growth inhibition (GI)” value [1] was 90%, the CC50 [2] was 38.4 µM and the CC50 [3] was 237 µM. The CC50 [4] was 242 µM, the “growth inhibition (GI)” value [6] was 50% and the inhibition of growth at 10 µg/mL [11] was 75%. For the same compound, the MIC50 [5] was 2.9 µg/mL (≈ 12 µM).
In the case of `O=c1[nH]c(=O)n([C@@H]2O[C@H](CO)[C@@H](O)[C@H]2O)cc1C#Cc1ccccc1`, the “growth inhibition (GI)” value [1] is reported as 90%, the CC50 [2] is reported as 1.2 µM and the CC50 [3] is reported as 42.5 µM. For the same compound, the CC50 [4] was 78.4 µM, the “growth inhibition (GI)” value [6] was 50% and the inhibition of growth at 10 µg/mL [11] was 70%. It also gave an MIC50 [5] of 3.2 µg/mL (≈ 9.29 µM).
With `O=c1[nH]cc(C#CC2CC2)c(=O)[nH]1` the CC50 [2] was 101 µM, the CC50 [3] was 251 µM and the CC50 [4] was 252 µM. For the same compound, the inhibition of growth at 50 µg/mL [10] was 70%, the inhibition of growth at 100 µg/mL [8] was 90% and the MIC50 [5] was 5.2 µg/mL (≈ 29.5 µM).
Work on `CCCCC#Cc1c[nH]c(=O)[nH]c1=O` yielded a CC50 [2] of 113 µM, a CC50 [3] of 250 µM and a CC50 [4] of 253 µM. The “growth inhibition (GI)” value [7] was 0%.
Compound `N[C@@H]1CONC1=O` [CYCLOSERINE] has an inhibition of growth at 5 µg/mL [13] of 50%, an inhibition of growth at 10 µg/mL [11] of 67% and an MIC50 [5] of 5.2 µg/mL (≈ 50.9 µM).
`O=c1[nH]c(=O)n([C@@H]2O[C@H](CO)[C@@H](O)[C@H]2O)cc1C#CC1CC1` gave a CC50 [2] of 24.2 µM, a CC50 [3] of 115 µM and a CC50 [4] of 133 µM. The “growth inhibition (GI)” value [6] was 50%, the inhibition of growth at 10 µg/mL [11] was 70% and the inhibition of growth at 100 µg/mL [8] was 90%.
With `CO[C@H]1/C=C/O[C@@]2(C)Oc3c(C)c(O)c4c(O)c(c(/C=N/N5CCN(C)CC5)c(O)c4c3C2=O)NC(=O)/C(C)=C\C=C\[C@H](C)[C@H](O)[C@@H](C)[C@@H](O)[C@@H](C)[C@H](OC(C)=O)[C@@H]1C` [RIFAMPIN] the inhibition of growth at 1 µg/mL [12] was 100% and the MIC50 [5] was 0.7 µg/mL (≈ 0.851 µM).
